Legend:
Format in all cases: functional
Rattus norvegicus [1] = test: Inhibition of passive cutaneous anaphylaxis in male Sprague-Dawley rats following 10 mg/kg p.o. administration.; conditions: route oral
How it was run: (§1)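 IgE antiserum raised in male Sprague-Dawley rats (ca. 200 g) by immunization with Ascaris suum extract (2 then 0.2 mg protein), bled 2 weeks after the second dose. Recipients got 0.05 mL diluted antiserum intracutaneously on the back. Blued area (product of two diameters) was read at 30 min.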

Rattus norvegicus [2] = test: Antiallergic activity against passive cutaneous anaphylaxis (PCA) in male Sprague-Dawley rats after 3.0 mg/kg oral administration;p<0.1; how it was run: as §1
Rattus norvegicus [3] = test: Inhibition of passive cutaneous anaphylaxis in male Sprague-Dawley rats following 1 mg/kg p.o. administration; Not significant.; conditions: route oral; how it was run: as §1
Rattus norvegicus [4] = test: Antiallergic activity against passive cutaneous anaphylaxis (PCA) in male Sprague-Dawley rats after 3.0 mg/kg oral administration;p<0.1.; how it was run: as §1
Rattus norvegicus [5] = test: Antiallergic activity against passive cutaneous anaphylaxis (PCA) in male Sprague-Dawley rats after 3.0 mg/kg oral administration; how it was run: as §1
Rattus norvegicus [6] = test: Antiallergic activity against passive cutaneous anaphylaxis (PCA) in male Sprague-Dawley rats after 1.0 mg/kg oral administration; how it was run: as §1
Rattus norvegicus [7] = test: Antiallergic activity against passive cutaneous anaphylaxis (PCA) in male Sprague-Dawley rats after 0.3 mg/kg oral administration;p<0.1; how it was run: as §1
Rattus norvegicus [8] = test: Antiallergic activity against passive cutaneous anaphylaxis (PCA) in male Sprague-Dawley rats after 10.0 mg/kg oral administration;not statistically significant; how it was run: as §1
Rattus norvegicus [9] = test: Antiallergic activity against passive cutaneous anaphylaxis (PCA) in male Sprague-Dawley rats after 3.0 mg/kg oral administration;not statistically significant; how it was run: as §1
Rattus norvegicus [10] = test: Antiallergic activity against passive cutaneous anaphylaxis (PCA) in male Sprague-Dawley rats after 10.0 mg/kg oral administration;p<0.1; how it was run: as §1
Rattus norvegicus [11] = test: Antiallergic activity against passive cutaneous anaphylaxis (PCA) in male Sprague-Dawley rats after 1.0 mg/kg oral administration;p<0.1; how it was run: as §1
Rattus norvegicus [12] = test: Antiallergic activity against passive cutaneous anaphylaxis (PCA) in male Sprague-Dawley rats after 0.3 mg/kg oral administration; how it was run: as §1
Rattus norvegicus [13] = test: Inhibition of passive cutaneous anaphylaxis in male Sprague-Dawley rats following 0.3 mg/kg p.o. administration; Not significant.; conditions: route oral; how it was run: as §1

## COc1cc(C(=O)Nc2nn[nH]n2)nc(-c2ccc(OC)c(OC)c2)c1
Rattus norvegicus [1]
  inhibition in vivo at 10 mg/kg: 51%
Rattus norvegicus [2]
  inhibition in vivo at 3 mg/kg: 62%
Rattus norvegicus [3]
  inhibition in vivo at 1 mg/kg: 18%

## CCc1ccc(-c2cc(C)cc(C(=O)Nc3nn[nH]n3)n2)cc1
Rattus norvegicus [4]
  inhibition in vivo at 3 mg/kg: 35%
Rattus norvegicus [1]
  inhibition in vivo at 10 mg/kg: 100%

## Cc1cc(C(=O)Nc2nn[nH]n2)nc(-c2ccc(N)cc2)c1
Rattus norvegicus [5]
  inhibition in vivo at 3 mg/kg: 100%
Rattus norvegicus [6]
  inhibition in vivo at 1 mg/kg: 75%
Rattus norvegicus [7]
  inhibition in vivo at 0.3 mg/kg: 54%

## Cc1ccccc1-c1cc(Cl)cc(C(=O)Nc2nn[nH]n2)n1
Rattus norvegicus [8]
  inhibition in vivo at 10 mg/kg: 24%

## COc1cc(C(=O)Nc2nn[nH]n2)nc(-c2ccccc2OC)c1
Rattus norvegicus [5]
  inhibition in vivo at 3 mg/kg: 68%
Rattus norvegicus [3]
  inhibition in vivo at 1 mg/kg: 41%
Rattus norvegicus [7]
  inhibition in vivo at 0.3 mg/kg: 35%

## CCCCc1ccc(-c2cc(CC(C)C)cc(C(=O)Nc3nn[nH]n3)n2)cc1
Rattus norvegicus [9]
  inhibition in vivo at 3 mg/kg: 3%
Rattus norvegicus [8]
  inhibition in vivo at 10 mg/kg: 13%

## CC(C)Cc1cc(C(=O)Nc2nn[nH]n2)nc(-c2ccccc2)c1
Rattus norvegicus [8]
  inhibition in vivo at 10 mg/kg: 11%

## COc1ccc(-c2cc(C)cc(C(=O)Nc3nn[nH]n3)n2)cc1
Rattus norvegicus [5]
  inhibition in vivo at 3 mg/kg: 43%
Rattus norvegicus [10]
  inhibition in vivo at 10 mg/kg: 52%

## Cc1ccc(-c2cc(C(C)C)cc(C(=O)Nc3nn[nH]n3)n2)cc1
Rattus norvegicus [2]
  inhibition in vivo at 3 mg/kg: 42%
Rattus norvegicus [3]
  inhibition in vivo at 1 mg/kg: 20%

## COc1cc(C(=O)Nc2nn[nH]n2)nc(-c2ccc(N)cc2)c1
Rattus norvegicus [11]
  inhibition in vivo at 1 mg/kg: 50%
Rattus norvegicus [7]
  inhibition in vivo at 0.3 mg/kg: 12%

## COc1cc(C(=O)Nc2nn[nH]n2)nc(-c2ccccc2Cl)c1
Rattus norvegicus [8]
  inhibition in vivo at 10 mg/kg: 17%

## O=C(Nc1nn[nH]n1)c1cc(Cl)cc(-c2ccc(Cl)cc2)n1
Rattus norvegicus [5]
  inhibition in vivo at 3 mg/kg: 11%
Rattus norvegicus [10]
  inhibition in vivo at 10 mg/kg: 63%

## COc1cc(C(=O)Nc2nn[nH]n2)nc(-c2cccc(N)c2)c1
Rattus norvegicus [11]
  inhibition in vivo at 1 mg/kg: 27%
Rattus norvegicus [5]
  inhibition in vivo at 3 mg/kg: 41%
Rattus norvegicus [10]
  inhibition in vivo at 10 mg/kg: 58%

## CCCOc1cc(C(=O)Nc2nn[nH]n2)nc(-c2ccccc2)c1
Rattus norvegicus [11]
  inhibition in vivo at 1 mg/kg: 27%
Rattus norvegicus [5]
  inhibition in vivo at 3 mg/kg: 100%
Rattus norvegicus [12]
  inhibition in vivo at 0.3 mg/kg: 0%

## Cc1cc(C(=O)Nc2nn[nH]n2)nc(-c2cccc(N)c2)c1
Rattus norvegicus [2]
  inhibition in vivo at 3 mg/kg: 50%
Rattus norvegicus [3]
  inhibition in vivo at 1 mg/kg: 29%

## COc1cc(C(=O)Nc2nn[nH]n2)nc(-c2ccc(C(C)(C)C)cc2)c1
Rattus norvegicus [2]
  inhibition in vivo at 3 mg/kg: 68%
Rattus norvegicus [3]
  inhibition in vivo at 1 mg/kg: 29%

## COc1cc(-c2cccc(C(=O)Nc3nn[nH]n3)n2)cc(OC)c1OC
Rattus norvegicus [9]
  inhibition in vivo at 3 mg/kg: 15%
Rattus norvegicus [8]
  inhibition in vivo at 10 mg/kg: 45%

## COc1cc(C(=O)Nc2nn[nH]n2)nc(-c2cc(OC)c(OC)c(OC)c2)c1
Rattus norvegicus [5]
  inhibition in vivo at 3 mg/kg: 0%
Rattus norvegicus [8]
  inhibition in vivo at 10 mg/kg: 25%

## COc1cc(C(=O)Nc2nn[nH]n2)nc(-c2ccc([N+](=O)[O-])cc2)c1
Rattus norvegicus [8]
  inhibition in vivo at 10 mg/kg: 6%

## O=C(Nc1nn[nH]n1)c1cc(Cl)cc(-c2ccc([N+](=O)[O-])cc2)n1
Rattus norvegicus [9]
  inhibition in vivo at 3 mg/kg: 23%
Rattus norvegicus [8]
  inhibition in vivo at 10 mg/kg: 48%

## CCCCc1ccc(-c2cc(C)cc(C(=O)Nc3nn[nH]n3)n2)cc1
Rattus norvegicus [11]
  inhibition in vivo at 1 mg/kg: 42%
Rattus norvegicus [5]
  inhibition in vivo at 3 mg/kg: 67%
Rattus norvegicus [13]
  inhibition in vivo at 0.3 mg/kg: 17%

## CCc1ccc(-c2cccc(C(=O)Nc3nn[nH]n3)n2)cc1
Rattus norvegicus [3]
  inhibition in vivo at 1 mg/kg: 39%
Rattus norvegicus [7]
  inhibition in vivo at 0.3 mg/kg: 14%

## CCOc1cc(C(=O)Nc2nn[nH]n2)nc(-c2ccccc2)c1
Rattus norvegicus [2]
  inhibition in vivo at 3 mg/kg: 51%
Rattus norvegicus [3]
  inhibition in vivo at 1 mg/kg: 29%

## COc1ccc(-c2cc(Cl)cc(C(=O)Nc3nn[nH]n3)n2)cc1
Rattus norvegicus [5]
  inhibition in vivo at 3 mg/kg: 100%
Rattus norvegicus [6]
  inhibition in vivo at 1 mg/kg: 43%
Rattus norvegicus [12]
  inhibition in vivo at 0.3 mg/kg: 40%

## Cc1ccc(-c2cc(Cl)cc(C(=O)Nc3nn[nH]n3)n2)cc1C
Rattus norvegicus [9]
  inhibition in vivo at 3 mg/kg: 32%
Rattus norvegicus [10]
  inhibition in vivo at 10 mg/kg: 58%

## CCCc1cc(C(=O)Nc2nn[nH]n2)nc(-c2ccccc2)c1
Rattus norvegicus [4]
  inhibition in vivo at 3 mg/kg: 22%
Rattus norvegicus [1]
  inhibition in vivo at 10 mg/kg: 85%

## CCc1ccc(-c2cc(Cl)cc(C(=O)Nc3nn[nH]n3)n2)cc1
Rattus norvegicus [5]
  inhibition in vivo at 3 mg/kg: 100%
Rattus norvegicus [6]
  inhibition in vivo at 1 mg/kg: 49%
Rattus norvegicus [7]
  inhibition in vivo at 0.3 mg/kg: 13%

## O=C(Nc1nn[nH]n1)c1cccc(-c2ccccc2)n1
Rattus norvegicus [11]
  inhibition in vivo at 1 mg/kg: 36%
Rattus norvegicus [5]
  inhibition in vivo at 3 mg/kg: 74%
Rattus norvegicus [1]
  inhibition in vivo at 10 mg/kg: 81%

## Nc1cccc(-c2cccc(C(=O)Nc3nn[nH]n3)n2)c1
Rattus norvegicus [5]
  inhibition in vivo at 3 mg/kg: 0%
Rattus norvegicus [10]
  inhibition in vivo at 10 mg/kg: 57%
